Screens as filed in PubChem BioAssay.
FLuc inhib CS: counter-screen for luciferase assay inhibitors: firefly luciferase inhibition | P08659 | ATPLite firefly luciferase biochemical luminescence, 10 min | inhibition, % at 10 µM | 200,000 tested, 1.5% active | AID 1006;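 active = inhibition above about 50% when tested at 10 µM, limit read from the data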
Target sequence (P08659 whole entry, looked up): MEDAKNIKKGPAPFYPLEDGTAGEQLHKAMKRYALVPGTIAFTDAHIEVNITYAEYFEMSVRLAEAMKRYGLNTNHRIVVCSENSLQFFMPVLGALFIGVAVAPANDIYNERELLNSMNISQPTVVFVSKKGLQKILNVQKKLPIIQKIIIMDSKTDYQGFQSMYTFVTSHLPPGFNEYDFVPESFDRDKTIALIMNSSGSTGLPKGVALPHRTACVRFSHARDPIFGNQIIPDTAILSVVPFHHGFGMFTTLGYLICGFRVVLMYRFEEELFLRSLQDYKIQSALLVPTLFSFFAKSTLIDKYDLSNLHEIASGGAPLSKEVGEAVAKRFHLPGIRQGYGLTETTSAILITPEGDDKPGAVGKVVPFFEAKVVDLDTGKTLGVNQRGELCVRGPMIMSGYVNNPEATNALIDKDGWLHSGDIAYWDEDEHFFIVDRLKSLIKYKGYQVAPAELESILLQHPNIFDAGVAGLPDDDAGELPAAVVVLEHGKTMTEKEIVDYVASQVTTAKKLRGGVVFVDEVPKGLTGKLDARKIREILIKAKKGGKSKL
HSP90 refold inh: blocks HSP90-mediated luciferase refolding in reticulocyte lysate; AID 1789; 290,000 tested, 0.91% active; inhibition, % at 5.6 µM; Rabbit reticulocyte lysate, luciferase refolding luminescence, 3 h;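 active = inhibition above the screen-wide mean plus 3 SD, computed separately per campaign, cut at about 16% in these data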;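 note: 0% = DMSO wells and 100% = 60 µM geldanamycin wells; inhibitors lower the luminescence because luciferase stays unfolded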
FLuc act counter: affects firefly luciferase, flagging false hits in luciferase stimulation screens | ATPlite luciferase biochemical, luminescence, 10 min; 0 = ATP-free wells, 1 = DMSO control | activation factor at 10 µM | 200,000 tested, under 10 active | AID 1027;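 active = luciferase activation factor, scaled between plate controls, of at least 2 with compound at 10 µM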
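Material: Luciferase/luciferin reagent mix; Doses: test compounds dosed from 2 mM stocks in 100% DMSO; Schedule: 10 min incubation after luciferase reagent addition, room temperature; Measured by: luminescence from luciferase reaction; Read-out: luminescence gain marking luciferase activators.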
C8 TRAIL sens: sensitizes caspase-8 expressing cells to TRAIL. NB7+C8 cells + TRAIL, ATPlite viability luminescence. inhibition (viability loss, TRAIL sensitization), % at 10 µM. 360,000 tested, 1% active. AID 624354;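 active = compounds causing at least 50% loss of cell viability in the single-dose screen, relative to plate controls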
PPC-1+TRAIL kill: kills PPC-1 cancer cells in the presence of TRAIL. PPC-1 cells + TRAIL, ATPLite viability luminescence. cell killing (% activity), % at 4 µM or 5 µM. 220,000 tested, 0.41% active. AID 1443;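 active = cell killing above 50% in the first pass at 4 µM, then a duplicate retest at 5 µM averaging 50% or more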;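 note: plate controls were cells with TRAIL plus DMSO for no effect and medium-only wells lacking cells for full effect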
HSP90 confirm: confirmation of HSP90 inhibitors; inhibition, % at 5.9 µM; 2,300 tested, 64% active; shares compounds with HSP90 refold inh; rabbit reticulocyte lysate, luciferase refolding luminescence, 3 h; in the data active = inhibition above about 18%;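 note: 0% = vehicle wells and 100% = reference inhibitor wells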
FLuc counter: counter-screen for HSP90 inhibitors: inhibitors of firefly luciferase | shares compounds with HSP90 refold inh | purified native firefly luciferase, luminescence | inhibition, % at 5.9 µM | 2,300 tested, 48% active | AID 1847;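 active = inhibition above the mean inhibition of all tested sample wells plus 3 SD, cut at about 10% in these data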;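 note: 0% = DMSO with luciferase and 100% = wells lacking luciferase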
* hit, by the source's call. Compounds with a hit are over-represented: about 2% of the library has one in this group of screens.

Cc1ccc(CCNC(=O)C2CCN(c3nn4c(=O)cc(C)nc4s3)CC2)cc1 was read as FLuc inhib CS -4.3, HSP90 refold inh -1.4, FLuc act counter 1, C8 TRAIL sens 8.3 and PPC-1+TRAIL kill 32.7.
Screening Cc1ccc(S(=O)(=O)NCCCNS(=O)(=O)c2ccccc2)cc1 returned HSP90 refold inh 24.8*, C8 TRAIL sens 3.0, HSP90 confirm -7.5 and FLuc counter -8.4.
For CCC(=O)NCc1cc(-c2nn(C)c(=O)c3ccccc23)ccc1C the results were FLuc inhib CS -6.2, HSP90 refold inh 0.4, FLuc act counter 1.1, C8 TRAIL sens 14.4 and PPC-1+TRAIL kill -16.6.
Screening O=C1C(Nc2ccccc2)=C/C(=N/S(=O)(=O)c2cccs2)c2ccccc21 returned FLuc inhib CS 12.9, HSP90 refold inh 37.4*, FLuc act counter 0.9, C8 TRAIL sens 96.5*, PPC-1+TRAIL kill 22.5, HSP90 confirm 94.4* and FLuc counter 2.5.
For O=CN(/C=C1\Sc2ccccc2C1=O)Cc1ccccc1 the results were FLuc inhib CS 5.1, HSP90 refold inh 34.4*, FLuc act counter 0.9, C8 TRAIL sens -2.2, PPC-1+TRAIL kill 7.2, HSP90 confirm 0.3 and FLuc counter -11.8.
`C=CCNc1ncnc2c1ncn2[C@H]1CN(Cc2cccs2)C[C@@H](CO)O1` gave C8 TRAIL sens -1.0.
Screening CN(C)c1ccc(/C=C(\Cl)c2nc3ccccc3s2)cc1 returned FLuc inhib CS 64.2*, HSP90 refold inh 49.1*, FLuc act counter 0.4, C8 TRAIL sens 45.8, PPC-1+TRAIL kill 24.7, HSP90 confirm 71.1* and FLuc counter 71.5*.
COC(=O)c1ccc2nc(Nc3nc4ccc(F)cc4s3)sc2c1 was read as FLuc inhib CS 11.8, HSP90 refold inh 83.2*, FLuc act counter 0.9, C8 TRAIL sens 1.4, PPC-1+TRAIL kill 14.1, HSP90 confirm 89.6* and FLuc counter 81.2*.
CC1(C)OC1COc1c2ccoc2cc2oc(=O)ccc12 (centres undefined) was read as FLuc inhib CS -4.8, HSP90 refold inh -1.4, FLuc act counter 1, C8 TRAIL sens 1.2 and PPC-1+TRAIL kill -0.8.
`Cc1ccc(C#N)c(SCc2nnc(-c3ccc(Cl)cc3)o2)n1` gave FLuc inhib CS 60.5*, HSP90 refold inh 23.9*, FLuc act counter 0.4, C8 TRAIL sens 81.9*, PPC-1+TRAIL kill 64.4*, HSP90 confirm 75.4* and FLuc counter 75.1*.
NS(=O)(=O)c1ccc(N2C(=O)CCCC2=O)cc1 was read as C8 TRAIL sens -15.0.
`CCOC(=O)c1cccc(NC(=O)c2ccc3c(c2)OCO3)c1` gave HSP90 refold inh -1.7 and C8 TRAIL sens 28.4.
For O=C(c1cc(-c2ccc(Cl)cc2)on1)N1CCCCCC1 the results were HSP90 refold inh 1.1 and C8 TRAIL sens 2.0.
`O=C(Nc1ccccc1)Nc1ccc(C(=O)N2CCCC2)cc1` gave FLuc inhib CS 87.3*, HSP90 refold inh 22.2*, FLuc act counter 0.1, C8 TRAIL sens 68.6*, PPC-1+TRAIL kill 40.7, HSP90 confirm 42.8* and FLuc counter 20.1*.
`CCC(CC)C1C(C#N)=C(N)Oc2n[nH]c(-c3ccccc3)c21` (centres undefined) gave FLuc inhib CS -1.1, HSP90 refold inh 17.6*, FLuc act counter 1, C8 TRAIL sens 32.1, PPC-1+TRAIL kill -1.9, HSP90 confirm -7.7 and FLuc counter -2.4.
`O=C(Nc1cccc(C(=O)N2CCCc3ccccc32)c1)c1ccccc1` gave HSP90 refold inh 0.7 and C8 TRAIL sens 10.1.
Cc1cc2nc(C3CCCCC3)c(CC(C)(C)C)n2c(C)c1Br was read as C8 TRAIL sens -12.3.
For CC(C)c1ccc(OCc2ccc(C(=O)NN3CCN(C)CC3)o2)cc1 the results were FLuc inhib CS 1.7, HSP90 refold inh 18.8*, FLuc act counter 1, C8 TRAIL sens 4.4, PPC-1+TRAIL kill 6.8, HSP90 confirm 18.1* and FLuc counter -13.4.
CCC(=O)c1ccc2c(c1)OCCO2 was read as HSP90 refold inh 4.3, C8 TRAIL sens 7.2 and PPC-1+TRAIL kill 29.2.
O=C(Nc1ccc(-c2cn3c(n2)SCC3)cc1)c1ccc2ccccc2n1 was read as FLuc inhib CS 0.0, HSP90 refold inh 1.7, FLuc act counter 1, C8 TRAIL sens 23.5 and PPC-1+TRAIL kill -3.4.
`CC(C)(C)c1ccc(-c2cc(-c3ccccc3O)[nH]n2)cc1` gave HSP90 refold inh 51.5*, C8 TRAIL sens 32.2, HSP90 confirm 60.4* and FLuc counter 58.9*.
`O=C(O)c1ccc(N/N=C/c2ccc(-c3ccccc3Cl)o2)cc1` gave HSP90 refold inh 52.8*, C8 TRAIL sens 1.3, PPC-1+TRAIL kill 21.0, HSP90 confirm 60.0* and FLuc counter 45.7*.
For O=C(O)c1cc(N/N=C/c2ccncc2)ccc1Cl the results were HSP90 refold inh 24.9*, C8 TRAIL sens -13.3, PPC-1+TRAIL kill 4.1, HSP90 confirm 61.7* and FLuc counter 10.4*.
Screening CC(=O)Nc1ccc(-n2c(=O)c3ccccc3c3ccccc3c2=O)cc1 returned FLuc inhib CS -3.4, HSP90 refold inh 23.8*, FLuc act counter 1, C8 TRAIL sens -6.4, PPC-1+TRAIL kill 2.3, HSP90 confirm 9.0 and FLuc counter -1.2.
For N#Cc1cc2ccc(N3CCOCC3)cc2cc1C#N the results were FLuc inhib CS -3.4, HSP90 refold inh 17.9*, FLuc act counter 1, C8 TRAIL sens 18.1, PPC-1+TRAIL kill 8.4, HSP90 confirm -1.1 and FLuc counter -10.6.
Cc1ccsc1/C=N/Nc1ccc(C(=O)O)cc1 was read as HSP90 refold inh 68.3*, C8 TRAIL sens 7.6, HSP90 confirm 80.5* and FLuc counter 77.1*.
For Cc1cccc2cc(-c3nc4ccc(C(=O)O)cc4[nH]3)c(=O)oc12 the results were HSP90 refold inh 20.6*, C8 TRAIL sens 54.2*, HSP90 confirm 9.0 and FLuc counter 20.8*.
`O=C(Cn1nnc(-c2cccs2)n1)NCc1ccco1` gave FLuc inhib CS -11.5, HSP90 refold inh -0.7, FLuc act counter 1.1, C8 TRAIL sens -4.9 and PPC-1+TRAIL kill 7.9.
For CCOC(=O)[C@]12CCCC=C1N(CCC1=CCCCC1)C(=O)[C@H](CC(=O)NCC1CCCCC1)C2 the results were C8 TRAIL sens -11.5.
`COc1ccc(/C=C/C(=O)Nc2ccccc2C(=O)N2CCCC2)cc1` gave FLuc inhib CS 35.1, HSP90 refold inh 8.2, FLuc act counter 0.6, C8 TRAIL sens 25.8 and PPC-1+TRAIL kill 16.1.
